Assay results published in publication PMC3171567 (Steroids, 2011).
Residue numbers refer to the chain shown, from its start. pEC50, pIC50: −log10 of the molar value. Read-outs that look alike come from different tables or passages of the source.

Legend:
[1] = test system: androgen-induced AR transcription; test: Transcriptional activation luciferase assay; format: cell-based, human; settings: LNCaP, ARR-2 reporter, with or without DHT
In short: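 LNCaP cells were kept steroid-free for 3 days, plated at 1 × 10^5 cells/well, then co-transfected with ARR2-Luc and Renilla pRL-null using Lipofectamine 2000. After 24 h at 37 °C, cells in serum-free phenol red-free RPMI were treated in triplicate with DHT, ethanol vehicle and/or test compound for 18 h. A dual luciferase read-out gave fold induction over control, normalized to Renilla.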

[2] = test system: androgen receptor expression in LNCaP cells; test: AR down-regulation in LNCaP cells, western blot densitometry; format: cell-based, human; settings: for AR down-regulation (in words): highest concentration (15 μM) tested
[3] = Toxicity monitoring in LAPC-4 xenograft mice; format: in vivo, male SCID mice; settings: third study; for deaths of mice: 10 mice per group
[4] = test system: AR protein in LAPC-4 tumors; test: AR protein levels in excised LAPC-4 tumors, western blot; format: in vivo, male SCID mice
[5] = test system: LNCaP cells; test: Cell proliferation / viability XTT assay, LNCaP; format: cell-based; settings: Homo sapiens; for GI50: read-out: Cell growth inhibition GI50 LNCaP; for pIC50: read-out: IC50 in DHT stimulated LNCaP cells; for inhibition at 10 µM: read-out: inhibition of LNCaP proliferation
[6] = test system: LAPC-4 cells; test: Cell proliferation / viability XTT assay, LAPC-4; format: cell-based; settings: Homo sapiens; for GI50: LAPC4, read-out: Cell growth inhibition GI50 LAPC-4; for pIC50: LAPC4, read-out: IC50 in DHT stimulated LAPC4 proliferation
In short: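 Cells moved to steroid-free medium (phenol red-free RPMI, 5% dextran-coated charcoal-treated serum, 1% penicillin/streptomycin) 3 days before plating at 1.5 × 10^4 cells/well. After 24 h attachment, they were given steroid-free medium with ethanol vehicle, androgens and/or test compound, changed every three days. Viability was read by XTT absorbance on day 7. Each result is the average of at least three wells.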

[7] = test system: LAPC-4 xenografts; test: LAPC-4 prostate cancer xenograft anti-tumor efficacy; format: in vivo, male SCID mice; settings: for effect on LAPC-4 tumor growth (in words): third study, 0.15 mmol/kg s.c. once daily; for efficacy of oral dosing (in words): 0.15 mmol/kg o.d. p.o. up to day 24
[8] = target: T1, human CYP17 (Homo sapiens, UniProt P05093); test: Acetic acid releasing assay for CYP17 activity in 293T-CYP17 cells; format: cell-based; settings: read-out: CYP17 IC50, each in duplicate
T1 sequence (P05093 whole entry): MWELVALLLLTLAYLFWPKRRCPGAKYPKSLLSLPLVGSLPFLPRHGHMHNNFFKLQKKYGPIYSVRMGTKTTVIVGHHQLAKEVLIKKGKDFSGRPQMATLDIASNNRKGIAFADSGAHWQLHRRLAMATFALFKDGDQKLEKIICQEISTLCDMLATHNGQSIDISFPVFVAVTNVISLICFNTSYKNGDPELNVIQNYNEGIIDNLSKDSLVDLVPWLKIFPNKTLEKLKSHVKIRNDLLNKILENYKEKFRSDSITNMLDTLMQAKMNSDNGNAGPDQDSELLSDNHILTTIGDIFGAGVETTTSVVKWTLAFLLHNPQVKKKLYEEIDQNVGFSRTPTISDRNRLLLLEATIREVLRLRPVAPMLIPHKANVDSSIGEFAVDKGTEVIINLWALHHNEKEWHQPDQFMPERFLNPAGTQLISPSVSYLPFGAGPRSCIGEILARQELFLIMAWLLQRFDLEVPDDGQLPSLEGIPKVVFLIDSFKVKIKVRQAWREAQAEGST

[9] = target: T2, wild-type AR (in LAPC-4 cells) (Homo sapiens, UniProt P10275); format: binding
T2 sequence (P10275 1-920): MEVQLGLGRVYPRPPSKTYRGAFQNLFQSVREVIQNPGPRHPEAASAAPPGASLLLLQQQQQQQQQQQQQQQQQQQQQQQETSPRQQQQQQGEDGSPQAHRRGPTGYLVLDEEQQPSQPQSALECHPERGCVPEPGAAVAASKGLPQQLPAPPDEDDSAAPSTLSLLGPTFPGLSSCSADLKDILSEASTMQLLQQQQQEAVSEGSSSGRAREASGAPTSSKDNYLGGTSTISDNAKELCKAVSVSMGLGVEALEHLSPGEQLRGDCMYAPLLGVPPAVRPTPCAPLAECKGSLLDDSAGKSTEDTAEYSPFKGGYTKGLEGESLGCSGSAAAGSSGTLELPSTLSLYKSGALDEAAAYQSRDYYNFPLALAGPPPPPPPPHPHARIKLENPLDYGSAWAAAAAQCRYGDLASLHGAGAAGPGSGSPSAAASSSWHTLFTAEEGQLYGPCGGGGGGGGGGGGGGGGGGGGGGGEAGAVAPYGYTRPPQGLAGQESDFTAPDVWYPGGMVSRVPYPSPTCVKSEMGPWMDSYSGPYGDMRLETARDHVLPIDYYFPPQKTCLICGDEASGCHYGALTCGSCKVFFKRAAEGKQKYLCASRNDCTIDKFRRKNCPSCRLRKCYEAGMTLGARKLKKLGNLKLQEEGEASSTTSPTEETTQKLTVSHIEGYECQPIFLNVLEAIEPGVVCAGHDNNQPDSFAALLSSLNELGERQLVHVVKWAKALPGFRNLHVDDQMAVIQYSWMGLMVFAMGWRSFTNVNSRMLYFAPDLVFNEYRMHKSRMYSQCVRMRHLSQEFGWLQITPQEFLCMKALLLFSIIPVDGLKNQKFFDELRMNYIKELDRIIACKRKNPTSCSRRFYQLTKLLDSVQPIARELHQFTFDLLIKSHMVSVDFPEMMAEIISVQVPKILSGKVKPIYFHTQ

[10] = target: T3, mutant T877A AR (in LNCaP cells) (Homo sapiens, UniProt P10275, T878A); format: binding
T3 sequence (P10275 1-920 T878A): T2 sequence (P10275 1-920) with T878A

[11] = test system: prostate, seminal vesicles, and the testes; test: Urogenital tissue weights in LAPC-4 xenograft mice; format: in vivo, male SCID mice; settings: 31 days, 0.15 mmol/kg; 3 and 5 s.c. b.i.d., 4 and 5-acetate p.o.
In short: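 Male SCID mice, 4–6 weeks old, housed pathogen-free with food and water ad libitum. LAPC-4 cells were scraped into DPBS, pelleted and resuspended in Matrigel (10 mg/ml) at 2.0 × 10^7 cells/mL before inoculation. Vehicle was 0.3% HPC; test compounds were given at 0.15 mmol/kg. After 31 days of treatment, prostate, seminal vesicles and testes were excised and weighed and compared with vehicle controls.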

[12] = target: T1, human CYP17; settings: read-out: CYP17 IC50; value for 5; cited from earlier work
[13] = first study, 0.15 mmol/kg s.c. b.i.d.

## C[C@]12CCC(F)CC1=CC[C@@H]1[C@@H]2CC[C@]2(C)C(n3cnc4ccccc43)=CC[C@@H]12 (some centres unmarked) [Compound 6, 3ξ-Fluoro-17-(1H-benzimidazol-1-yl)androsta-5,16-dien]
[1]
  AR agonist/antagonist character in transcriptional activation studies: pure AR antagonists
[2]; 15 μM, 24 hours
  AR down-regulation: 50%
[3]
  changes in mouse weights (in words): no changes in mouse weights were observed
[3]; 0.15 mmol/kg s.c. once daily
  deaths of mice: five mice
[3]; 0.15 mmol/kg s.c. twice daily
  deaths of mice: two mice
[3]; necropsy
  signs of toxicity at internal examination (in words): no overt signs toxicity were seen
[4]; third study, 0.15 mmol/kg s.c., twice daily administration
  effect on AR protein levels in tumors (in words): only a minor and statistically insignificant effect on AR protein levels
[5]
  GI50: 8 µM
  pIC50: 5.10
  inhibition at 10 µM: 85%
[6]
  GI50: 16 µM
  pIC50: 5.15
[7]; on equimolar basis
  efficacy versus LAPC-4 xenografts relative to 5: ~ 2 fold
[7]
  effect on LAPC-4 tumor growth (in words): as effective in inhibiting LAPC-4 tumor growth as twice daily administration of 5
[8]
  pIC50: 6.82
[9]
  pEC50: 6.03
[9]; ratio of EC50 to that of 5
  reduction of wild-type AR binding compared to 5: 2.3 fold
[10]
  pEC50: 5.80
  binding to the mutant AR compared to 5 (in words): not significantly different from binding of 5

## C[C@]12CC[C@H](O)C[C@@H]1CC[C@@H]1[C@@H]2CC[C@]2(C)C(n3cnc4ccccc43)=CC[C@@H]12 [Compound 15, 3β-Hydroxy-17-(1H-benzimidazol-1-yl)-5α-androsta-16-ene]
[2]
  AR down-regulation (in words): did not cause down-regulation of AR expression
[5]
  GI50: 17.6 µM

## C[C@]12CC[C@H](O)CC1=CC[C@@H]1[C@@H]2CC[C@]2(C)C(c3cccnc3)=CC[C@@H]12 [Compound 3, 3β-Hydroxy-17-(3-pyridyl)androsta-5,16-dien]
[11]
  prostate size/weight (in words): failed to significantly reduce the size of any of the organs
  seminal vesicles size/weight (in words): failed to significantly reduce the size of any of the organs
  testes size/weight (in words): failed to significantly reduce the size of any of the organs
[4]; [13]
  effect on AR levels in tumors (in words): no significant effect on AR levels
[7]; first study
  efficacy of oral dosing (in words): neither compound demonstrated any significant efficacy

## C[C@]12CC[C@@H](N=[N+]=[N-])CC1=CC[C@@H]1[C@@H]2CC[C@]2(C)C(n3cnc4ccccc43)=CC[C@@H]12 [Compound 8, 3α-Azido-17-(1H-benzimidazol-1-yl)androsta-5,16-dien]
[1]
  AR agonist/antagonist character in transcriptional activation studies: pure AR antagonists
[2]
  AR down-regulation (in words): did not cause down-regulation of AR expression
[5]
  GI50: 7 µM
  pIC50: 4.80
  inhibition at 10 µM: 60%
[6]
  GI50: 19 µM
  pIC50: 4.72
[8]
  pIC50: 6.92
[9]
  pEC50: 5.61
  binding affinity to the wild-type AR compared to 5 (in words): greatly reduced
[10]
  pEC50: 5.36
  binding to the mutant AR compared to 5 (in words): greatly reduced

## C[C@]12CC[C@H](OS(N)(=O)=O)CC1=CC[C@@H]1[C@@H]2CC[C@]2(C)C(n3cnc4ccccc43)=CC[C@@H]12 [Compound 9, 3β-O-Sulfamoyl-17-(1H-benzimidazol-1-yl)androsta-5,16-dien]
[7]; administered orally as described for 5
  effect on LAPC-4 tumor growth, oral (in words): did not show any significant effect on LAPC-4 tumor growth

## C[C@]12CC[C@H](O)CC1=CC[C@@H]1[C@@H]2CC[C@]2(C)C(n3cnc4ccccc43)=CC[C@@H]12 [Compound 5, 3β-Hydroxy-17-(1H-benzimidazol-1-yl)androsta-5,16-dien]
[11]
  prostate size/weight (in words): reduced the size of the prostate, although the reduction was not quite significant
  seminal vesicles size/weight (in words): significantly reduced the size of the seminal vesicles and testes
  testes size/weight (in words): significantly reduced the size of the seminal vesicles and testes
[12]
  pIC50: 7.33
[5]
  GI50: 6 µM
[6]
  GI50: 3.2 µM
[7]; [13]
  inhibition of growth of LAPC-4 tumors (in words): most effective therapy in inhibiting the growth of LAPC-4 tumors
[7]; first study, 0.15 mmol/kg s.c. b.i.d., vs control p = 0.0001, 4 p = 0.005, 3 p = 0.053, 5-acetate p = 0.006
  average tumor volume on day 31 (in words): smaller average tumor volume on day 31
[7]; first study, 31 days of treatment, vs control, 3, and castration, p < 0.05
  final tumor weights (in words): significantly reduced
[7]; preclinical studies
  oral activity (in words): not orally active
[7]
  effect on LAPC-4 tumor growth (in words): did not have a significant effect on tumor growth

## C[C@]12CC[C@H](O)CC1=CC[C@@H]1[C@@H]2CC[C@]2(C)C(n3cnc4ccccc43)CC[C@@H]12 (stereo partly drawn) [Compound 10, 3β-Hydroxy-17-(1H-benzimidazol-1-yl)androsta-5-ene]
[2]
  AR down-regulation (in words): did not cause down-regulation of AR expression

## CC(=O)O[C@H]1CC[C@@]2(C)C(=CC[C@@H]3[C@@H]2CC[C@]2(C)C(c4cccnc4)=CC[C@@H]32)C1 [Compound 4, 3β-Acetoxy-17-(3-pyridyl)androsta-5,16-dien, reference compound]
[11]
  seminal vesicles size/weight (in words): significantly reduced the size of the seminal vesicles
[7]; first study
  efficacy of oral dosing (in words): neither compound demonstrated any significant efficacy
